Laboratory results as given in ChEMBL document CHEMBL4689842, “EUbOPEN Chemogenomics Library wave 1” (2021).

Tested on: U2OS
Assay: Multiplex assay against U2OS
Type: toxicity, cell-based
Settings: human
In short: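 Values for tubulin, mitochondrial-mass and membrane-permeability phenotypes are per cents of cells with healthy nuclei. These cells were identified by CellPathfinder machine-learning gating of live cells that had been stained at seeding with Hoechst33342, BioTracker Green Microtubule Cytoskeleton Dye, MitoTracker Red and Annexin V Alexa Fluor 680 and imaged on a CQ1 microscope at 37°C and 5% CO2 after compound addition. The gating first set Hoechst high-intensity objects apart from normal cells, then split normal cells into healthy, pyknosed or fragmented nuclei, and pyknosed cells into mitotic or apoptotic.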

[1] = 12 h, 1 µM, compound concentration 1 uM, replicate 1
[2] = 12 h, 1 µM, compound concentration 1 uM, replicate 2
[3] = 12 h, 10 µM, compound concentration 10 uM, replicate 1
[4] = 12 h, 10 µM, compound concentration 10 uM, replicate 2
[5] = 24 h, 1 µM, compound concentration 1 uM, replicate 1
[6] = 24 h, 1 µM, compound concentration 1 uM, replicate 2
[7] = 24 h, 10 µM, compound concentration 10 uM, replicate 1
[8] = 24 h, 10 µM, compound concentration 10 uM, replicate 2
[9] = 48 h, 1 µM, compound concentration 1 uM, replicate 1
[10] = 48 h, 1 µM, compound concentration 1 uM, replicate 2
[11] = 48 h, 10 µM, compound concentration 10 uM, replicate 1
[12] = 48 h, 10 µM, compound concentration 10 uM, replicate 2

CN1CCC(=C2c3ccccc3CC(=O)c3sccc32)CC1.O=C(O)/C=C/C(=O)O [KETOTIFEN FUMARATE]
Population Apoptotic (%) [1]: 63% | Population Fragmented Nuclei (%) [1]: 10% | Population Healthy Nuclei (%) [1]: 75% | Population Hoechst High Intensity Objects (%) [1]: 5% | Population Membrane Permeable-Phenotype (%) [1]: 15% | Population Mitochondria Different-Phenotype (%) [1]: 19% | Population Mitotic Cells (%) [1]: 36% | Population Normal (%) [1]: 94% | Population Pyknosed Nuclei (%) [1]: 13% | Population Tubulin-Different-Phenotype (%) [1]: 19% | Total Cell Count [1]: 178 | Population Apoptotic (%) [2]: 75% | Population Fragmented Nuclei (%) [2]: 6% | Population Healthy Nuclei (%) [2]: 87% | Population Membrane Permeable-Phenotype (%) [2]: 10% | Population Mitochondria Different-Phenotype (%) [2]: 12% | Population Mitotic Cells (%) [2]: 25% | Population Pyknosed Nuclei (%) [2]: 6% | Population Tubulin-Different-Phenotype (%) [2]: 9% | Total Cell Count [2]: 56 | Population Apoptotic (%) [3]: 52% | Population Fragmented Nuclei (%) [3]: 15% | Population Healthy Nuclei (%) [3]: 62% | Population Hoechst High Intensity Objects (%) [3]: 5% | Population Membrane Permeable-Phenotype (%) [3]: 15% | Population Mitochondria Different-Phenotype (%) [3]: 90% | Population Mitotic Cells (%) [3]: 48% | Population Normal (%) [3]: 94% | Population Pyknosed Nuclei (%) [3]: 21% | Population Tubulin-Different-Phenotype (%) [3]: 97% | Total Cell Count [3]: 167 | Population Apoptotic (%) [4]: 33% | Population Fragmented Nuclei (%) [4]: 2% | Population Healthy Nuclei (%) [4]: 75% | Population Hoechst High Intensity Objects (%) [4]: 1% | Population Mitotic Cells (%) [4]: 66% | Population Normal (%) [4]: 98% | Population Pyknosed Nuclei (%) [4]: 22% | Population Tubulin-Different-Phenotype (%) [4]: 95% | Total Cell Count [4]: 67 | Population Apoptotic (%) [5]: 48% | Population Healthy Nuclei (%) [5]: 77% | Population Hoechst High Intensity Objects (%) [5]: 5% | Population Membrane Permeable-Phenotype (%) [5]: 8% | Population Mitochondria Different-Phenotype (%) [5]: 16% | Population Mitotic Cells (%) [5]: 52% | Population Normal (%) [5]: 94% | Population Pyknosed Nuclei (%) [5]: 14% | Population Tubulin-Different-Phenotype (%) [5]: 11% | Total Cell Count [5]: 180 | Population Apoptotic (%) [6]: 100% | Population Fragmented Nuclei (%) [6]: 8% | Population Healthy Nuclei (%) [6]: 86% | Population Hoechst High Intensity Objects (%) [6]: 7% | Population Membrane Permeable-Phenotype (%) [6]: 9% | Population Mitochondria Different-Phenotype (%) [6]: 10% | Population Mitotic Cells (%) [6]: 0% | Population Normal (%) [6]: 92% | Population Pyknosed Nuclei (%) [6]: 5% | Population Tubulin-Different-Phenotype (%) [6]: 4% | Total Cell Count [6]: 64 | Population Apoptotic (%) [7]: 62% | Population Fragmented Nuclei (%) [7]: 14% | Population Healthy Nuclei (%) [7]: 59% | Population Hoechst High Intensity Objects (%) [7]: 6% | Population Membrane Permeable-Phenotype (%) [7]: 5% | Population Mitochondria Different-Phenotype (%) [7]: 96% | Population Mitotic Cells (%) [7]: 37% | Population Normal (%) [7]: 93% | Population Pyknosed Nuclei (%) [7]: 25% | Population Tubulin-Different-Phenotype (%) [7]: 85% | Total Cell Count [7]: 186 | Population Apoptotic (%) [8]: 59% | Population Fragmented Nuclei (%) [8]: 6% | Population Healthy Nuclei (%) [8]: 66% | Population Hoechst High Intensity Objects (%) [8]: 2% | Population Membrane Permeable-Phenotype (%) [8]: 22% | Population Mitochondria Different-Phenotype (%) [8]: 98% | Population Mitotic Cells (%) [8]: 40% | Population Normal (%) [8]: 97% | Population Pyknosed Nuclei (%) [8]: 27% | Population Tubulin-Different-Phenotype (%) [8]: 88% | Total Cell Count [8]: 80 | Population Apoptotic (%) [9]: 40% | Population Fragmented Nuclei (%) [9]: 4% | Population Healthy Nuclei (%) [9]: 86% | Population Hoechst High Intensity Objects (%) [9]: 4% | Population Membrane Permeable-Phenotype (%) [9]: 5% | Population Mitochondria Different-Phenotype (%) [9]: 13% | Population Mitotic Cells (%) [9]: 59% | Population Normal (%) [9]: 95% | Population Pyknosed Nuclei (%) [9]: 8% | Population Tubulin-Different-Phenotype (%) [9]: 11% | Total Cell Count [9]: 182 | Population Apoptotic (%) [10]: 28% | Population Fragmented Nuclei (%) [10]: 8% | Population Healthy Nuclei (%) [10]: 80% | Population Hoechst High Intensity Objects (%) [10]: 2% | Population Membrane Permeable-Phenotype (%) [10]: 4% | Population Mitochondria Different-Phenotype (%) [10]: 9% | Population Mitotic Cells (%) [10]: 71% | Population Normal (%) [10]: 97% | Population Pyknosed Nuclei (%) [10]: 11% | Population Tubulin-Different-Phenotype (%) [10]: 7% | Total Cell Count [10]: 63 | Population Apoptotic (%) [11]: 66% | Population Fragmented Nuclei (%) [11]: 12% | Population Healthy Nuclei (%) [11]: 60% | Population Membrane Permeable-Phenotype (%) [11]: 9% | Population Mitochondria Different-Phenotype (%) [11]: 70% | Population Mitotic Cells (%) [11]: 33% | Population Pyknosed Nuclei (%) [11]: 27% | Population Tubulin-Different-Phenotype (%) [11]: 72% | Total Cell Count [11]: 263 | Population Apoptotic (%) [12]: 57% | Population Fragmented Nuclei (%) [12]: 7% | Population Healthy Nuclei (%) [12]: 63% | Population Hoechst High Intensity Objects (%) [12]: 7% | Population Membrane Permeable-Phenotype (%) [12]: 16% | Population Mitochondria Different-Phenotype (%) [12]: 75% | Population Mitotic Cells (%) [12]: 42% | Population Normal (%) [12]: 92% | Population Pyknosed Nuclei (%) [12]: 29% | Population Tubulin-Different-Phenotype (%) [12]: 78% | Total Cell Count [12]: 130
